Assay results taken from ChEMBL document CHEMBL1914395, “Design, synthesis, and biological evaluation of callophycin A and analogues as potential chemopreventive and anticancer agents” (Bioorg Med Chem, 2011).

Legend:
[1] = target: NAD(P)H dehydrogenase [quinone] 1 (Mus musculus) (UniProt Q64669); experiment: Induction of quinone reductase 1 activity in mouse Hepa-1c1c7 cells at 50 uM by MTT assay relative to untreated control; assay type: cell-based
Procedure, shortened: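 Hepa 1c1c7 murine hepatoma cells treated with compound at 50 μM. QR1 measured by NADPH-dependent, menadiol-mediated reduction of MTT to formazan. Protein measured by crystal violet staining of identical plates. Specific activity is nmol formazan per mg protein per min. Induction ratio is treated versus DMSO-treated control.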

[2] = target: NAD(P)H dehydrogenase [quinone] 1 (Mus musculus) (UniProt Q64669); experiment: Induction of quinone reductase 1 activity in mouse Hepa-1c1c7 cells assessed as cell survival at 50 uM by MTT assay relative to control; assay type: cell-based
Aromatase = target: T1, Aromatase (Homo sapiens, UniProt P11511); experiment: Inhibition of aromatase at 50 uM after 10 mins preincubation by plate reader relative to control
T1 sequence (P11511 whole entry): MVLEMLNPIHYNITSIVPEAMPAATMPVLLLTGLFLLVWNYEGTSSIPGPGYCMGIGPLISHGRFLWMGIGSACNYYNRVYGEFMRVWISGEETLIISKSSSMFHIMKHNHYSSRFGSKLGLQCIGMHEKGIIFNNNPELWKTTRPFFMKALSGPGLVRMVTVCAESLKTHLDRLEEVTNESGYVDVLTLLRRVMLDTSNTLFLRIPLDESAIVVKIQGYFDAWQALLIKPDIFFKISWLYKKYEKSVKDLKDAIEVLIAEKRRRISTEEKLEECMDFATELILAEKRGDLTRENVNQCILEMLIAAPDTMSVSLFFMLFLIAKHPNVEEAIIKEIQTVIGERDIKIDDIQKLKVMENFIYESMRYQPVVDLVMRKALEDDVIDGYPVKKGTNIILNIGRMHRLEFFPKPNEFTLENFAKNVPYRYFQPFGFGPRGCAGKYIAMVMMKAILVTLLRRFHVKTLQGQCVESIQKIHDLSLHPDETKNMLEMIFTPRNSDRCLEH
Procedure, shortened: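 CYP19 enzyme. Compound pre-incubated 10 min with an NADPH-regenerating system (NADP+, glucose 6-phosphate, G6PDH, MgCl2, albumin) in 50 mM potassium phosphate pH 7.4. Enzyme and 0.4 μM dibenzylfluorescein substrate then added, 30 min at 37 °C. Quenched with 2 N NaOH and incubated a further 2 h at 37 °C. Fluorescence read at ex 485/em 530 nm. Compound tested at 50 μM.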

[3] = target: T2, Nitric oxide synthase, inducible (Mus musculus) (UniProt P29477); experiment: Inhibition of iNOS-mediated nitric oxide production in LPS-stimulated mouse RAW 264.7 cells at 50 uM pretreated 15 mins before LPS challenge measured after 20 hrs relative to control; assay type: cell-based
T2 sequence (whole entry): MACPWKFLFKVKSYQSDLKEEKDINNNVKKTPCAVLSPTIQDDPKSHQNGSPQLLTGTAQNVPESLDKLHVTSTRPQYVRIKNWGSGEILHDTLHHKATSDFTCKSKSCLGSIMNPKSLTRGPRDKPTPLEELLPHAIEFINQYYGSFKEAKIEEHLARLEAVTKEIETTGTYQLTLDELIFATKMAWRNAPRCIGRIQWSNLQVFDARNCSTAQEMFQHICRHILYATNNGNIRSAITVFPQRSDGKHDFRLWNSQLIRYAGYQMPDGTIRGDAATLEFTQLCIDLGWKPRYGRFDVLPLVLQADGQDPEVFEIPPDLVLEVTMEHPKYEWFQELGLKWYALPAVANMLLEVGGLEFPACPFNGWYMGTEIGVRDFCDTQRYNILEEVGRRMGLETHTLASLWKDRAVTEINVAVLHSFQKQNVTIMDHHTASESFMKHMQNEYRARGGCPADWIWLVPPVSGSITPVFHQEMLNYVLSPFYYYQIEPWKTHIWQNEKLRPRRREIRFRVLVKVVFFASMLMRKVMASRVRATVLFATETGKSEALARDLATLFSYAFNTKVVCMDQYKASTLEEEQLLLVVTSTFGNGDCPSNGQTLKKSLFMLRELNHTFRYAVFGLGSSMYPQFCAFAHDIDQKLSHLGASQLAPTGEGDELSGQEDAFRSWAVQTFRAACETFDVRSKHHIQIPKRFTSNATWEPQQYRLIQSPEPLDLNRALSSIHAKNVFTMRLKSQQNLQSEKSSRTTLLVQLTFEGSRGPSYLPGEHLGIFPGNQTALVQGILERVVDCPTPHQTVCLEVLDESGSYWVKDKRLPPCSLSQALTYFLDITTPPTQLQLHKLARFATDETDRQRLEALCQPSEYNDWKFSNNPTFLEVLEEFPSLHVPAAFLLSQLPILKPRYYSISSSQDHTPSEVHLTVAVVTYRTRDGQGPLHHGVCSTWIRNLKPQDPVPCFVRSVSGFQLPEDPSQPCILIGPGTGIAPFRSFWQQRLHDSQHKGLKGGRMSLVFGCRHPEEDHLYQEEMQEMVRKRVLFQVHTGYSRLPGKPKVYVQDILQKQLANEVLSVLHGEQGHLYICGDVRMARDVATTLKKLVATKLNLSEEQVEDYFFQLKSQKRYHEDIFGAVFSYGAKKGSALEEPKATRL
Procedure, shortened: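 RAW 264.7 cells cultured 24 h at 37°C, then given serially diluted compounds for 15 min before LPS (1 μg/mL) for 20 h. Nitrite in the medium measured with Griess reagent at 540 nm against a sodium nitrite standard curve. Cytotoxicity checked by SRB under the same conditions.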

[4] = target: T2, Nitric oxide synthase, inducible (Mus musculus); experiment: Inhibition of iNOS-mediated nitric oxide production in LPS-stimulated mouse RAW 264.7 cells assessed as cell survival at 50 uM pretreated 15 mins before LPS challenge measured after 20 hrs relative to control; assay type: cell-based
Procedure, shortened: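 RAW 264.7 cells were incubated at 37°C, 5% CO2 for 24 h. They were then exposed to compound for 15 min before LPS (1 μg/mL) was added for 20 h. Cytotoxicity was measured by SRB staining under the same conditions. Survival is expressed as % relative to vehicle-treated controls at 50 μM.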

HEK293 [5] = experiment: Inhibition of TNF-alpha-induced NFkappaB activation in human HEK293 cells at 50 uM after 6 hrs by luciferase assay relative to control; assay type: cell-based
Procedure, shortened: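 Cells incubated 6 h with TNFα plus test compound, then luciferase activity measured. Results expressed as percent of TNFα-treated control. Screening concentration 50 μM.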

HEK293 [6] = experiment: Inhibition of TNF-alpha-induced NFkappaB activation in human HEK293 cells assessed as cell survival at 50 uM after 6 hrs by luciferase assay relative to control; assay type: cell-based
MCF7 = experiment: Antiproliferative activity against human MCF7 cells assessed as survival at 50 uM after 72 hrs by SRB assay relative to control; assay type: functional; conditions: MCF7, 72 h, read-out: Survival
Procedure, shortened: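 MCF7 cells (1 × 10^4 per well) were plated onto compound and kept at 37°C, 5% CO2 for 72 h. Cells were fixed in 10% TCA for 30 min and stained with 0.4% SRB in 1% acetic acid for 30 min. Bound dye was dissolved in 10 mM Tris (pH 10.0) and read at 515 nm. Survival is given as % of DMSO-treated controls, screened at 50 μM.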

NAD(P)H dehydrogenase [quinone] 1 (Mus musculus), sequence (Q64669 whole entry): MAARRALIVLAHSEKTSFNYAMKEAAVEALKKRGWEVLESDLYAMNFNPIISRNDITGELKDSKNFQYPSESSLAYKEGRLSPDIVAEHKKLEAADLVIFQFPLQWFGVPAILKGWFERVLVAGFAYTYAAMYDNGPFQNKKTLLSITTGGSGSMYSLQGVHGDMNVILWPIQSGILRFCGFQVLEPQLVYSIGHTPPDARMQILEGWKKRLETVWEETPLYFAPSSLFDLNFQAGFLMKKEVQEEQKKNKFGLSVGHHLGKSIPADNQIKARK

| Structure (SMILES) | Ratio [1] | Survival [2] [%] | inhibition at 50 µM (Aromatase) [%] | inhibition [3] [%] | Survival [4] [%] | inhibition (HEK293 [5]) [%] | Survival (HEK293 [6]) [%] | viability at 50 µM (MCF7) [%] |
| --- | --- | --- | --- | --- | --- | --- | --- | --- |
| COC(=O)[C@@H]1Cc2c([nH]c3ccccc23)CN1S(C)(=O)=O | 1.6 | 85.8 | 30.5 | 10.6 | 91.9 | 38.6 | 153 | 72.5 |
| O=C(O)[C@H]1Cc2c([nH]c3ccccc23)CN1Cc1ccccc1 | 1.8 | 108 | 19.2 | 9.9 | 109 | 41.8 | 89.5 | – |
| C=CCOC(=O)N1Cc2[nH]c3ccccc3c2C[C@@H]1C(=O)O | 1.9 | 93.8 | 32.9 | -4 | 134 | 49.4 | 204 | 102 |
| CS(=O)(=O)N1Cc2[nH]c3ccccc3c2C[C@@H]1C(=O)O | 1.9 | 80.6 | 30.7 | 5 | 93.1 | -2.3 | 178 | 88.7 |
| O=C(O)[C@H]1Cc2c([nH]c3ccccc23)CN1 | 0.8 | 90.7 | 34.9 | 3.5 | 95.9 | – | 95.4 | – |
| Cc1ccc(S(=O)(=O)N2Cc3[nH]c4ccccc4c3C[C@H]2C(=O)O)cc1 | 1.4 | 88.8 | 16.9 | 7 | 85.5 | 42.5 | 272 | 96.5 |
| COC(=O)[C@H]1Cc2c([nH]c3ccccc23)CN1S(=O)(=O)c1ccc(C)cc1 | 1.3 | 85.8 | 28.2 | 7.4 | 91.4 | 25.2 | 114 | – |
| C#CCN1Cc2[nH]c3ccccc3c2C[C@H]1C(=O)OC | 1.7 | 89.6 | 24.4 | 22.3 | 84.4 | 21.1 | 117 | 81.1 |
| O=C(O)[C@H]1Cc2c([nH]c3ccccc23)CN1CC1CC1 | 1.8 | 102 | 31.5 | – | 130 | 48.4 | 169 | 113 |
| COC(=O)[C@H]1Cc2c([nH]c3ccccc23)CN1CC1CC1 | 1.8 | 81.8 | 37.9 | 5.6 | 124 | 29.9 | 254 | 102 |
| C#CCN1Cc2[nH]c3ccccc3c2C[C@@H]1C(=O)O | 1.6 | 94.6 | 23.5 | 16.4 | 87.9 | -7.7 | 72.7 | 107 |
| Cc1ccc(S(=O)(=O)N2Cc3[nH]c4ccccc4c3C[C@@H]2C(=O)O)cc1 | 1.2 | 93.8 | 23 | 2.9 | 102 | 26 | 195 | 99.8 |
| O=C(O)[C@@H]1Cc2c([nH]c3ccccc23)CN1 [CYCLOMETHYLTRYPTOPHAN] | 1.1 | 99.2 | 20.7 | 2 | 100 | 4.6 | 103 | – |
| CS(=O)(=O)N1Cc2[nH]c3ccccc3c2C[C@H]1C(=O)O | 1.1 | 96.7 | 26.5 | 6.4 | 94.2 | 51.1 | 256 | – |
| O=C(O)[C@H]1Cc2c([nH]c3ccccc23)CN1Cc1ccc(O)cc1 | 1.5 | 91.2 | 38.4 | 27.8 | 94.7 | 54.6 | 133 | 71.1 |
